Data: ChEMBL document CHEMBL2157989, “Synthesis and biological evaluation of antibody conjugates of phosphate prodrugs of cytotoxic DNA alkylators for the targeted treatment of cancer” (J Med Chem, 2012)
Calls of active or inactive are those of the source. The calls are words filed in the database; no cut-off is given here.

Columns and labels:
[1] = Solubility in DMSO at 1.5 mg sonicated for 45 mins followed by centrifugation for 45 mins by UV/Vis spectroscopy; assay type: physicochemical; details: 0.75 h
In short: (§1)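 Solid compound (~1.5 mg) in the stated solvent was sonicated 45 min, then centrifuged at 1400g for 45 min. The supernatant concentration was read by UV/vis at 340 nm, using ε = 41500 M⁻¹ cm⁻¹ for the free phenols and 34500 M⁻¹ cm⁻¹ for the phosphate prodrugs (pH 7.0 values).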

[2] = Cytotoxicity against human NAMALWA cells assessed as cell survival after 72 hrs by clonogenic assay; assay type: functional, cell-based; details: NAMALVA
In short: (§2)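 Cells were kept in RPMI 1640 with 10% heat-inactivated FBS at 37 °C and 6% CO₂. They were plated at 1000–5000 cells/well and exposed to 0–3 nM test agent for 72 h. Medium was then replaced and colonies grew for 7–10 days in total after plating. Colonies were fixed and stained with 0.2% crystal violet in 10% formalin/PBS, then counted. Surviving fraction = colonies in treated wells / colonies in control wells; IC₅₀ was taken from this.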

[3] = Solubility in hexane at 1.5 mg sonicated for 45 mins followed by centrifugation for 45 mins by UV/Vis spectroscopy; assay type: physicochemical; details: 0.75 h; in short: as §1
[4] = Solubility in toluene at 1.5 mg sonicated for 45 mins followed by centrifugation for 45 mins by UV/Vis spectroscopy; assay type: physicochemical; details: 0.75 h; in short: as §1
[5] = Solubility in chloroform at 1.5 mg sonicated for 45 mins followed by centrifugation for 45 mins by UV/Vis spectroscopy; assay type: physicochemical; details: 0.75 h; in short: as §1
[6] = Solubility in dichloromethane at 1.5 mg sonicated for 45 mins followed by centrifugation for 45 mins by UV/Vis spectroscopy; assay type: physicochemical; details: 0.75 h
[7] = Solubility in DMF at 1.5 mg sonicated for 45 mins followed by centrifugation for 45 mins by UV/Vis spectroscopy; assay type: physicochemical; details: 0.75 h; in short: as §1
[8] = Solubility in ethanol at 1.5 mg sonicated for 45 mins followed by centrifugation for 45 mins by UV/Vis spectroscopy; assay type: physicochemical; details: 0.75 h; in short: as §1
HL-60 = experiment: Cytotoxicity against human HL60 cells assessed as cell survival after 72 hrs by clonogenic assay; assay type: functional, cell-based; details: HL-60, 72 h; in short: as §2
[9] = Solubility in methanol at 1.5 mg sonicated for 45 mins followed by centrifugation for 45 mins by UV/Vis spectroscopy; assay type: physicochemical; details: 0.75 h; in short: as §1
[10] = Solubility in water at 1.5 mg sonicated for 45 mins followed by centrifugation for 45 mins by UV/Vis spectroscopy; assay type: physicochemical; details: 0.75 h; in short: as §1
Ramos [11] = experiment: Cytotoxicity against human Ramos cells assessed as cell survival after 72 hrs by clonogenic assay; assay type: functional, cell-based; in short: as §2
[12] = Solubility in DMA at 1.5 mg sonicated for 45 mins followed by centrifugation for 45 mins by UV/Vis spectroscopy; assay type: physicochemical; details: 0.75 h; in short: as §1
[13] = Solubility in ethyl acetate at 1.5 mg sonicated for 45 mins followed by centrifugation for 45 mins by UV/Vis spectroscopy; assay type: physicochemical; details: 0.75 h; in short: as §1
[14] = Prodrug activation assessed as enzyme-mediated compound dephosphorylation in presence of bovine semen prostatic acid phosphatase P3147 at pH 7.4 by HPLC; details: cattle, isolated protein
[15] = Prodrug activation assessed as enzyme-mediated compound dephosphorylation in presence of rabbit intestine alkaline phosphatase P2256 at pH 7.4 by HPLC; details: isolated protein
[16] = Prodrug activation assessed as enzyme-mediated compound dephosphorylation in presence of human placenta alkaline phosphatase from P3895 at pH 7.4 by HPLC; details: isolated protein
[17] = Prodrug activation assessed as enzyme-mediated compound dephosphorylation in presence of canine intestine alkaline phosphatase P8639 at pH 7.4 by HPLC; details: dog, isolated protein
[18] = Solubility in water containing 5% dioxane at 1.5 mg sonicated for 45 mins followed by centrifugation for 45 mins by UV/Vis spectroscopy; assay type: physicochemical; details: 0.75 h
[19] = Stability of the compound in 5 % DMA assessed as cyclopropyl ring formation incubated for 1 yr at room temperature at pH 7 by HPLC analysis; assay type: physicochemical; details: buffer, pH 7, 8766 h
In short: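 Phosphate prodrug is stored for one year at room temperature in phosphate buffer containing 5% DMA at pH ~7. Conversion to the ring-closed cyclopropyl form is monitored by HPLC.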

[20] = Prodrug activation assessed as enzyme-mediated compound dephosphorylation in presence of bovine alkaline phosphatase P8361 at pH 7.4 by HPLC; details: cattle, isolated protein
[21] = Prodrug activation assessed as enzyme-mediated compound dephosphorylation in presence of bovine intestinal mucosa alkaline phosphatase P7640 at pH 7.4 by HPLC; details: cattle, isolated protein
[22] = Solubility in water containing 5% THF at 1.5 mg sonicated for 45 mins followed by centrifugation for 45 mins by UV/Vis spectroscopy; assay type: physicochemical; details: 0.75 h
[23] = Prodrug activation assessed as enzyme-mediated compound dephosphorylation in presence of bovine liver alkaline phosphatase P7034 at pH 7.4 by HPLC; details: cattle, isolated protein
[24] = Solubility in water containing 5% DMSO at 1.5 mg sonicated for 45 mins followed by centrifugation for 45 mins by UV/Vis spectroscopy; assay type: physicochemical; details: 0.75 h
[25] = Prodrug activation assessed as enzyme-mediated compound dephosphorylation in presence of wheat germ acid phosphatase Sigma P3627 at pH 7.4 by HPLC; details: isolated protein
[26] = Prodrug activation assessed as enzyme-mediated compound dephosphorylation in presence of calf intestine mucosa alkaline phosphatase P79390 at pH 7.4 by HPLC; details: cattle, isolated protein
[27] = Prodrug activation assessed as enzyme-mediated compound dephosphorylation in presence of human semen prostatic acid phosphatase P1649 at pH 7.4 by HPLC; details: isolated protein
[28] = Prodrug activation assessed as enzyme-mediated compound dephosphorylation in presence of bovine kidney alkaline phosphatase P4653 at pH 7.4 by HPLC; details: cattle, isolated protein
[29] = Prodrug activation assessed as enzyme-mediated compound dephosphorylation in presence of porcine intestine mucosa alkaline phosphatase P4002 at pH 7.4 by HPLC; details: pig, isolated protein
[30] = Prodrug activation assessed as enzyme-mediated compound dephosphorylation in presence of calf intestine alkaline phosphatase P7923 at pH 7.4 by HPLC; details: cattle, isolated protein
[31] = Solubility in water containing 5% DMF at 1.5 mg sonicated for 45 mins followed by centrifugation for 45 mins by UV/Vis spectroscopy; assay type: physicochemical; details: 0.75 h
[32] = Solubility in water containing 5% DMA at 1.5 mg sonicated for 45 mins followed by centrifugation for 45 mins by UV/Vis spectroscopy; assay type: physicochemical; details: 0.75 h
Ramos [33] = experiment: Antitumor activity against human Ramos cells xenografted in CB17 SCID mouse assessed as reduction in tumor growth rate at 75 ug/kg, iv dosed as qdx5 regime starting 7 days post xenograft; assay type: functional, organism-based
In short: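 Female CB 17 SCID mice, five weeks old, were given Ramos cells subcutaneously under the right shoulder (5 × 10⁶ cells/mouse in 0.1 mL serum-free medium). Tumors grew 7 days to about 100 mm³. Mice were randomized, six per group. Dosing was 75 μg/kg (drug basis) qd ×5, given intravenously, with phosphate-buffered saline as vehicle control. Tumors were measured in three dimensions twice weekly, with volume = ½(l×w×h); body weight was also taken twice weekly.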

[34] = Prodrug activation assessed as enzyme-mediated compound dephosphorylation in presence of porcine kidney alkaline phosphatase P4439 at pH 7.4 by HPLC; details: pig, isolated protein
[35] = Solubility in water containing 5% acetone at 1.5 mg sonicated for 45 mins followed by centrifugation for 45 mins by UV/Vis spectroscopy; assay type: physicochemical; details: 0.75 h

With `O=C(CCSSc1ccccn1)Nc1ccc2[nH]c(C(=O)Nc3ccc4[nH]c(C(=O)N5C[C@@H](CCl)c6c5cc(O)c5ccccc65)cc4c3)cc2c1` the solubility [1] was “soluble”, the IC50 [2] was 0.09 nM and the solubility [3] was “Insoluble”. For the same compound, the solubility [4] was “Insoluble”, the solubility [5] was “Insoluble” and the solubility [6] was “Insoluble”. For the same compound, the solubility [7] was “soluble”, the solubility [8] was “Insoluble” and the IC50 (HL-60) was 0.05 nM. For the same compound, the solubility [9] was “Insoluble”, the solubility [10] was “Insoluble” and the IC50 (Ramos [11]) was 0.05 nM. The solubility [12] was “soluble” and the solubility [13] was “Insoluble”.
For `CC(C)(S)CCC(=O)Nc1ccc2[nH]c(C(=O)Nc3ccc4[nH]c(C(=O)N5C[C@@H](CCl)c6c5cc(OP(=O)(O)O)c5ccccc65)cc4c3)cc2c1`, the solubility [1] was “soluble”, the Drug metabolism [14] was “Active” and the Drug metabolism [15] was “Active”. The Drug metabolism [16] was “Active”, the solubility [3] was “Insoluble” and the solubility [4] was “Insoluble”. For the same compound, the Drug metabolism [17] was “Active”, the solubility [5] was “Insoluble” and the solubility [18] was “soluble”. For the same compound, the Drug degradation [19] was 3%, the solubility [6] was “Insoluble” and the solubility [7] was “soluble”. The solubility [8] was “Insoluble”, the solubility [9] was “Insoluble” and the solubility [10] was “Insoluble”. The Drug metabolism [20] was “Active”, the Drug metabolism [21] was “Active” and the solubility [22] was “soluble”. For the same compound, the Drug metabolism [23] was “Active”, the solubility [24] was “soluble” and the solubility [12] was “soluble”. The Drug metabolism [25] was “Active”, the Drug metabolism [26] was “Active” and the Drug metabolism [27] was “Active”. For the same compound, the Drug metabolism [28] was “Active”, the Drug metabolism [29] was “Active” and the Drug metabolism [30] was “Active”. The solubility [31] was “soluble”, the solubility [32] was “soluble” and the Activity (Ramos [33]) was “inactive”. For the same compound, the Drug metabolism [34] was “Active”, the solubility [13] was “Insoluble” and the solubility [35] was “soluble”.
With `O=C(Nc1ccc2[nH]c(C(=O)N3C[C@@H](CCl)c4c3cc(O)c3ccccc43)cc2c1)c1cc2cc([N+](=O)[O-])ccc2[nH]1` the IC50 [2] was 0.005 nM and the IC50 (HL-60) was 0.007 nM.
For `CC(=O)SCCC(=O)Nc1ccc2[nH]c(C(=O)Nc3ccc4[nH]c(C(=O)N5C[C@@H](CCl)c6c5cc(O)c5ccccc65)cc4c3)cc2c1`, the solubility [1] was “soluble”, the IC50 [2] was 0.02 nM and the solubility [3] was “Insoluble”. For the same compound, the solubility [4] was “Insoluble”, the solubility [5] was “Insoluble” and the solubility [6] was “Insoluble”. The solubility [7] was “soluble”, the solubility [8] was “Insoluble” and the IC50 (HL-60) was 0.045 nM. For the same compound, the solubility [9] was “Insoluble”, the solubility [10] was “Insoluble” and the IC50 (Ramos [11]) was 0.047 nM. For the same compound, the solubility [12] was “soluble” and the solubility [13] was “Insoluble”.
`CSSCCC(=O)Nc1ccc2[nH]c(C(=O)Nc3ccc4[nH]c(C(=O)N5C[C@H]6CC67C5=CC(=O)c5ccccc57)cc4c3)cc2c1` (stereo partly specified) showed an IC50 [2] of 0.012 nM, an IC50 (HL-60) of 0.012 nM and an IC50 (Ramos [11]) of 0.015 nM.
With `Nc1ccc2[nH]c(C(=O)Nc3ccc4[nH]c(C(=O)N5C[C@@H](CCl)c6c5cc(O)c5ccccc65)cc4c3)cc2c1` the IC50 [2] was 0.005 nM and the IC50 (HL-60) was 0.03 nM.
For `O=C(CCS)Nc1ccc2[nH]c(C(=O)Nc3ccc4[nH]c(C(=O)N5C[C@@H](CCl)c6c5cc(OP(=O)(O)O)c5ccccc65)cc4c3)cc2c1`, the solubility [1] was “soluble”, the Drug metabolism [14] was “Active” and the Drug metabolism [15] was “Active”. The Drug metabolism [16] was “Active”, the solubility [3] was “Insoluble” and the solubility [4] was “Insoluble”. For the same compound, the Drug metabolism [17] was “Active”, the solubility [5] was “Insoluble” and the solubility [18] was “soluble”. For the same compound, the Drug degradation [19] was 3%, the solubility [6] was “Insoluble” and the solubility [7] was “soluble”. For the same compound, the solubility [8] was “Insoluble”, the solubility [9] was “Insoluble” and the solubility [10] was “Insoluble”. The Drug metabolism [20] was “Active”, the Drug metabolism [21] was “Active” and the solubility [22] was “soluble”. The Drug metabolism [23] was “Active”, the solubility [24] was “soluble” and the solubility [12] was “soluble”. The Drug metabolism [25] was “Active”, the Drug metabolism [26] was “Active” and the Drug metabolism [27] was “Active”. The Drug metabolism [28] was “Active”, the Drug metabolism [29] was “Active” and the Drug metabolism [30] was “Active”. The solubility [31] was “soluble”, the solubility [32] was “soluble” and the Activity (Ramos [33]) was “inactive”. The Drug metabolism [34] was “Active”, the solubility [13] was “Insoluble” and the solubility [35] was “soluble”.
